As usually defined, the EC50 is the concentration that produces a half-maximal response.

Here are results for 7 compounds from ChEMBL document CHEMBL4041497, “Isolation of Phorbol Esters from Euphorbia grandicornis and Evaluation of Protein Kinase C- and Human Platelet-Activating Effects of Euphorbiaceae Diterpenes” (J Nat Prod, 2016).

The target in one assay is Protein kinase C (PKC). Nature of the assay: Activation of PKC in human platelet assessed as induction of platelet aggregation measured within 15 mins by tribidimetric method.
Assay [1] concerns the target T1, Protein kinase C (PKC) (Homo sapiens) (UniProt O94806+P41743+P17252+P05129+Q05655+P05771+Q05513+Q02156+P24723+Q15139+Q04759). The assay is described as follows: Activation of PKC in human platelet assessed as induction of platelet aggregation at 10 uM measured within 15 mins by tribidimetric method. In short, it runs like this:
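Washed human platelets in Tyrode's solution (2 mM Ca2+, 11.1 mM glucose, 3.5 mg/mL BSA) at 3 × 10^8 platelets/mL, prewarmed 3 min at 37 °C, then given compound or DMSO vehicle with fast shaking (20 Hz) at 37 °C. Aggregation read turbidimetrically as maximal rise in light transmission at 450 nm within 15 min. Means ± SEM, n = 3.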

The target of assay [2] is Protein kinase C beta type (Homo sapiens) (UniProt P05771). Nature of the assay: Induction of PKC-beta1 translocation from cytosol to plasma membrane in human platelet at 0.1 uM measured after 1 min by Western blot analysis. In short, it runs like this: (§1)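 Platelets were treated with compound for 1 min, then lysed with 0.1% digitonin (4 °C, 3 min) and spun at 14 000 rpm for 10 min; the supernatant was the cytosol. The pellet was extracted with 1% Triton X-100 and respun; that supernatant was the membrane fraction. Both fractions were immunoblotted for PKC-α, -β, -δ and -θ.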

The target of assay [3] is T1, Protein kinase C (PKC) (Homo sapiens). The assay is described as follows: Activation of PKC in human platelet assessed as phosphorylation of MARCK at 0.1 uM measured after 10 mins by Western blot analysis. In short, it runs like this:
(§2)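 Washed human platelets were prewarmed 3 min at 37 °C and exposed to compound for 10 min. They were lysed directly in 2× SDS sample buffer and boiled 5 min, then run on SDS-PAGE. Immunoblots used phospho-specific antibodies (phospho-Ser PKC substrate, p-Akt Ser308, p-ERK, p-p38, p-VASP, p-PKD, p-MARCKS) with HRP anti-rabbit and chemiluminescence. GAPDH served as loading control.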
On the technique in general: In western blotting, separated proteins are transferred to a membrane and probed.

The target is the same in assay [4]. The assay is described as follows: Activation of PKC in human platelet assessed as reduction in phosphorylation of AKT at ser-308 at 0.1 uM in presence of PKCalpha/beta inhibitor Go6976 measured after 10 mins by Western blot analysis. In a few lines: (§3)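 Human platelets were pretreated 1 min with Go6976 1 μM or DMSO vehicle, then stimulated with compound. Lysates were made in 2× SDS sample buffer and boiled, then run on SDS-PAGE and nitrocellulose blots. Probes were phospho-specific antibodies (PKC substrates, Akt Ser308, MARCKS, VASP, p38) with chemiluminescent detection. GAPDH was the loading control.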

Assay [5] has the same target. The assay is described as follows: Activation of PKC in human platelet assessed as phosphorylation of ERK at 0.1 uM measured after 10 mins by Western blot analysis. In a few lines: as §2
The target is the same in assay [6]. Nature of the assay: Activation of PKC in human platelet assessed as reduction in phosphorylation of p38 at 0.1 in presence of PKCalpha/beta inhibitor Go6976 measured after 10 mins by Western blot analysis. In a few lines: as §3
The target is the same in assay [7]. Nature of the assay: Activation of PKC in human platelet assessed as phosphorylation of PKC substrates at 0.1 uM measured after 10 mins by Western blot analysis. In a few lines:
as §2

The target is the same in assay [8]. Nature of the assay: Activation of PKC in human platelet assessed as phosphorylation of VASP at 0.1 uM measured after 10 mins by Western blot analysis. In short, it runs like this:
as §2

Assay [9] shares this target. Nature of the assay: Activation of PKC in human platelet assessed as increase in platelet secretion by measuring ATP release at 0.1 uM in presence of PKC inhibitor GF109203X measured after 5 mins by luciferin-luciferase assay. In a few lines:
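Washed human platelets at 3 × 10^8/mL in Tyrode's with Ca2+ 2 mM, glucose 11.1 mM and BSA 3.5 mg/mL. Prewarmed 3 min at 37 °C, then preincubated 3 min with GF109203X 1 μM before compound. After 5 min at 37 °C, spun at 4 °C; supernatant ATP measured by luciferin–luciferase bioluminescence. Means ± SEM, n = 3.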

The target is the same in assay [10]. The assay is described as follows: Activation of PKC in human platelet assessed as reduction in phosphorylation of VASP at 0.1 uM in presence of PKCalpha/beta inhibitor Go6976 measured after 10 mins by Western blot analysis. In a few lines:
as §3

Assay [11] has the same target. The assay is described as follows: Activation of PKC in human platelet assessed as phosphorylation of PKD at 0.1 uM measured after 10 mins by Western blot analysis. In a few lines: as §2
The target of assay [12] is Protein kinase C theta type (Homo sapiens) (UniProt Q04759). The assay is described as follows: Induction of PKC-theta translocation from cytosol to plasma membrane in human platelet at 0.1 uM measured after 1 min by Western blot analysis. In a few lines:
as §1

Assay [13] addresses Protein kinase C delta type (Homo sapiens) (UniProt Q05655). Nature of the assay: Induction of PKC-delta translocation from cytosol to plasma membrane in human platelet at 0.1 uM measured after 1 min by Western blot analysis. In short, it runs like this: as §1
The target of assay [14] is T1, Protein kinase C (PKC) (Homo sapiens). Nature of the assay: Activation of PKC in human platelet assessed as phosphorylation of p38 at 0.1 uM measured after 10 mins by Western blot analysis. In a few lines: as §2
For assay [15] the target is unchanged. The assay is described as follows: Activation of PKC in human platelet assessed as reduction in phosphorylation of MARCK at 0.1 uM in presence of PKCalpha/beta inhibitor Go6976 measured after 10 mins by Western blot analysis. In a few lines: as §3
The target is the same in assay [16]. The assay is described as follows: Activation of PKC in human platelet assessed as increase in platelet secretion by measuring ATP release at 0.1 uM measured after 5 mins by luciferin-luciferase assay. In short, it runs like this:
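Tyrode's-suspended washed human platelets (3 × 10^8/mL; Ca2+ 2 mM, glucose 11.1 mM, BSA 3.5 mg/mL). Prewarmed 3 min at 37 °C, then incubated 5 min at 37 °C with compound or DMSO vehicle. Spun 1 min at 4 °C; released ATP in supernatant read by luciferin–luciferase reaction. Means ± SEM, n = 3.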

Assay [17] shares this target. The assay is described as follows: Activation of PKC in human platelet assessed as reduction in phosphorylation of PKC substrates at 0.1 uM in presence of PKCalpha/beta inhibitor Go6976 measured after 10 mins by Western blot analysis. In a few lines:
as §3

Assay [18] shares this target. Nature of the assay: Activation of PKC in human platelet assessed as increase in platelet secretion by measuring ATP release at 0.1 uM in presence of PKCalpha/beta inhibitor Go6976 measured after 5 mins by luciferin-luciferase assay. In a few lines:
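Washed human platelets at 3 × 10^8/mL in Tyrode's with Ca2+ 2 mM, glucose 11.1 mM and BSA 3.5 mg/mL. Pretreated 1 min with Go6976 1 μM or DMSO vehicle, then compound added. After 5 min at 37 °C, centrifuged at 4 °C; supernatant ATP quantified by luciferin–luciferase assay. Means ± SEM, n = 3.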

For assay [19] the target is unchanged. Nature of the assay: Activation of PKC in human platelet assessed as phosphorylation of AKT at ser-308 at 0.1 uM measured after 10 mins by Western blot analysis. In short, it runs like this: as §2
For assay [20], the target named is Protein kinase C alpha type (Homo sapiens) (UniProt P17252). Nature of the assay: Induction of PKC-alpha translocation from cytosol to plasma membrane in human platelet at 0.1 uM measured after 1 min by Western blot analysis. In a few lines:
as §1

Calls of active or inactive are those of the source. The calls are words filed in the database; no cut-off is given here.

Chain of Protein kinase C beta type (Homo sapiens) (P05771 2-671 limits assumed): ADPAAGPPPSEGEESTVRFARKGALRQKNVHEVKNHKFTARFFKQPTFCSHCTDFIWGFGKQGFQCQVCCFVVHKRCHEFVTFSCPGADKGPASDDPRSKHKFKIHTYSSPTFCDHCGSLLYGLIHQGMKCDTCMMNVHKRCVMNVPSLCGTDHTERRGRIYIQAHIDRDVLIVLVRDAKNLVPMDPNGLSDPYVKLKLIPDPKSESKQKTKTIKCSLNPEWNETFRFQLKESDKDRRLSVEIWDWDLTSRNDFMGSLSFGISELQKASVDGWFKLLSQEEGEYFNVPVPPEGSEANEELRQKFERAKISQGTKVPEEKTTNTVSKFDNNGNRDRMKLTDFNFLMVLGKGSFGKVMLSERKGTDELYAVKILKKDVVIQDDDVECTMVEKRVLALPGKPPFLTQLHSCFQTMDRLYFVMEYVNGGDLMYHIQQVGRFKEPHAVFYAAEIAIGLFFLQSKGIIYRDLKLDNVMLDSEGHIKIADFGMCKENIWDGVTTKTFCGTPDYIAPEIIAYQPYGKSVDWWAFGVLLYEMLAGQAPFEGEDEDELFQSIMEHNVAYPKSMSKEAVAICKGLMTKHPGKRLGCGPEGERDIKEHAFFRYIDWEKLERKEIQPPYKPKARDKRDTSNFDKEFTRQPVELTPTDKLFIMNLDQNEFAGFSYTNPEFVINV
Chain of Protein kinase C delta type (Homo sapiens) (Q05655 whole entry, looked up): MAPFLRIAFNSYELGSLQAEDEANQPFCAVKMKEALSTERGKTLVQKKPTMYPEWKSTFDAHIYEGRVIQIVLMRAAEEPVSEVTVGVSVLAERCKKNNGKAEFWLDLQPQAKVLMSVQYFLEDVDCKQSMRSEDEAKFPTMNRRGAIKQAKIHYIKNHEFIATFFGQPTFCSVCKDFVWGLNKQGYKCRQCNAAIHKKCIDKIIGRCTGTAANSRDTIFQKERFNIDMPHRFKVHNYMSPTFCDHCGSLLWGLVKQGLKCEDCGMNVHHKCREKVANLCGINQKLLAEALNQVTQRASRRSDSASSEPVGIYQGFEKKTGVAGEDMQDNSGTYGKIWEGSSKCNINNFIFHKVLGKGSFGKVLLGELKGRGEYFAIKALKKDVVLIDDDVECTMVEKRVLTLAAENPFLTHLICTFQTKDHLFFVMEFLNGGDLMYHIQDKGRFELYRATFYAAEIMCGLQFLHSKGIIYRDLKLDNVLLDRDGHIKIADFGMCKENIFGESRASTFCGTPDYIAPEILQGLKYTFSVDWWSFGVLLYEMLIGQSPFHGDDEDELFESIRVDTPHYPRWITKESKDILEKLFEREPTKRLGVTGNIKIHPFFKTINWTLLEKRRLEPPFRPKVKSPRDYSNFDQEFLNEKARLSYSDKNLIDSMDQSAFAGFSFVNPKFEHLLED
Chain of Protein kinase C theta type (Homo sapiens) (Q04759 whole entry, looked up): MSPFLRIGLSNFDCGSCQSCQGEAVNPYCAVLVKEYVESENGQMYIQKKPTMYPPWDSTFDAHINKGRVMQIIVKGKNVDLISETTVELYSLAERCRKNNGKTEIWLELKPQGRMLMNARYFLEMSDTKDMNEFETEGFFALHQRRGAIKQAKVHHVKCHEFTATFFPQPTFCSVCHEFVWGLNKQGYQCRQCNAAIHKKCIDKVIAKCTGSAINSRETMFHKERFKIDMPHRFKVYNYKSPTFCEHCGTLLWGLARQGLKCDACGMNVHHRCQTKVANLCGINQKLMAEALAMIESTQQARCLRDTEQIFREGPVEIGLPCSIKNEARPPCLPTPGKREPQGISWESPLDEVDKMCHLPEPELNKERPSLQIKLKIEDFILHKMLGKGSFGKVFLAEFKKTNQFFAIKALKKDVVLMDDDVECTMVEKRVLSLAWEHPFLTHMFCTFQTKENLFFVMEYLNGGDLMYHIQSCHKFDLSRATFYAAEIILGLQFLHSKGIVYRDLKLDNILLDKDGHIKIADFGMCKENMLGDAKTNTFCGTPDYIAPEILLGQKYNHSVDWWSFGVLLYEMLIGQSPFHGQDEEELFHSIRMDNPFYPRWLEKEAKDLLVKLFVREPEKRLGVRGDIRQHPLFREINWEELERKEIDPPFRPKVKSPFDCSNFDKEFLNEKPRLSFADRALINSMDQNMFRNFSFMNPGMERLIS

For the compound `C/C=C(/C)C(=O)O[C@H]1C(C)=C[C@]23C(=O)[C@@H](C=C(C)[C@@H](O)[C@]12O)[C@H]1[C@@H](C[C@H]3C)C1(C)C`, the EC50 on Protein kinase C (PKC) turned out to be 5.04 µM.

For `C/C=C(/C)C(=O)OC[C@]1(C)[C@H]2[C@@H]3C=C(COC(C)=O)C[C@]4(O)C(=O)C(C)=C[C@H]4[C@@]3(O)[C@H](C)C[C@]21OC(=O)C(C)C`, the EC50 on Protein kinase C (PKC) is 6.08 µM.

`C=C1[C@H](OC(C)=O)CC(=O)C(C)(C)/C=C/[C@@H](C)C(=O)[C@@]2(OC(C)=O)C[C@@](C)(OC(=O)c3ccccc3)[C@H](OC(C)=O)[C@@H]2[C@H]1OC(C)=O`: the result in assay [1] was inactive.

Take `CCCCCCCCCCCCCC(=O)O[C@@H]1[C@@H](C)[C@@]2(O)[C@@H](C=C(CO)C[C@]3(O)C(=O)C(C)=C[C@@H]23)[C@@H]2C(C)(C)[C@]12OC(C)=O`: the outcome in [2], in assay [3], in assay [5], in [7], in assay [8] and in assay [11] was Active. Further, the outcome in assay [12], in [13], in assay [14], in assay [16], in assay [19] and in [20] was Active. For the same compound, the result in [4], in assay [6], in [9], in assay [10], in assay [15] and in [17] was inactive. Further, the outcome in [18] was inactive.

As to `C/C=C(/C)C(=O)O[C@H]1C(C)=C[C@]23C(=O)[C@@H](C=C(CO)[C@@H](O)[C@]12O)[C@H]1[C@@H](C[C@H]3C)C1(C)C` [INGENOL MEBUTATE], the outcome in assay [2], in assay [3], in assay [5], in assay [7], in assay [8] and in assay [11] was Active. In addition, the result in assay [13], in assay [14], in assay [16], in [19] and in assay [20] was Active. Further, the EC50 on Protein kinase C (PKC) came out at 0.0725 µM.

Take `C=C1[C@H](OC(C)=O)CC(=O)C(C)(C)/C=C/[C@@H](C)C(=O)[C@@]2(OC(C)=O)C[C@@](C)(OC(C)=O)[C@H](OC(C)=O)[C@@H]2[C@H]1OC(C)=O`: the outcome in assay [1] was inactive.

`CC(=O)O[C@@H]1[C@H]2[C@@H](OC(=O)c3ccccc3)[C@@H](C)C[C@]2(OC(C)=O)[C@@H](OC(C)=O)[C@]2(C)OC[C@]13C(=O)C=C[C@H](C(C)(C)OC(C)=O)[C@@H]23`: the result in assay [1] was inactive.
